Assay outcomes from PubChem.
Compounds with a hit are over-represented: about 3.3% of the library has one in this group of screens.
ABCG2 block – inhibitors of human ABCG2 transporter, ABCB1 counter-screen; Q9UNQ0; IgMXP3 cells, JC-1 efflux, flow cytometry; inhibition, % at 6.6 µM; 190,000 tested, 0.1% active;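 active = inhibition above 80%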;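 also: 0% = DMSO and 100% = nicardipine control wells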
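Test system: IgMXP3 cells (ABCG2) mixed with DDAO far-red-labelled CCRF-Adr cells (ABCB1). Reagent: JC-1 transporter substrate. Compound dosing: single test compound dose, 6.6 µM final. Times: 10 min compound exposure, 25 °C. Detection: flow cytometry of retained JC-1 fluorescence. Read-out basis: efflux inhibition in percent versus controls. Controls: nicardipine and DMSO wells.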
PMI act satM6P – activators of human phosphomannose isomerase at near-saturating mannose 6-phosphate | activation factor at 20 µM | P34949 | 190,000 tested, 0.34% active | coupled PMI enzyme assay, resazurin fluorescence, 20 min; stronger effect = higher value; 1 = untreated enzyme, 0 = substrate-free blank;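 active = activation factor of 2 or more at 20 µM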
Target sequence (P34949 whole entry, looked up): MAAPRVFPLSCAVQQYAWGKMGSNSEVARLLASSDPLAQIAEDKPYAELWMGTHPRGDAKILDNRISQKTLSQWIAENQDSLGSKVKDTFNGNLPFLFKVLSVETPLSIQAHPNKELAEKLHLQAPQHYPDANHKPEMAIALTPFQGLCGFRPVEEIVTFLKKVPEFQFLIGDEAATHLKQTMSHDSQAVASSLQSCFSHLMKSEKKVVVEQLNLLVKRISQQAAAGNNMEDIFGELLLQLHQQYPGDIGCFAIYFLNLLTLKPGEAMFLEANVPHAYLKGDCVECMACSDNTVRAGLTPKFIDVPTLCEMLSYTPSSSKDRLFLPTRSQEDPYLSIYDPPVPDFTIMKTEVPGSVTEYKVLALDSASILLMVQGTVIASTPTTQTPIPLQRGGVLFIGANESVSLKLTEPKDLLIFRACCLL
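Technique: Diaphorase-driven resazurin-to-resorufin fluorescence, excitation 544, emission 590 nm | Assay system: Human PMI in coupled enzyme assay | Times: Enzyme reaction with compound 20 min at room temperature | Medium: HEPES-buffered pH 7.4 with magnesium and detergent | Reagent: Mannose-6-phosphate 1.0 mM (near-saturating) plus 0.22 mM NADP+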
ABCB1 inh – inhibitors of human ABCB1 transporter, ABCG2 counter-screen | P08183 | CCRF-Adr cells, JC-1 efflux, flow cytometry | inhibition, % at 6.6 µM | 190,000 tested, 0.067% active | AID 1326; in the data active = inhibition above about 40%;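 also: 0% = vehicle and 100% = reference inhibitor; higher value means more JC-1 retained so stronger ABCB1 efflux block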
KCC2 mod – KCC2 (human) Cl- transport modulation. KCC2 cells, thallium flux FluoZin-2 fluorescence. B-score of Tl+ flux slope (higher = more flux/activation; lower = inhibition) at 10 µM. 190,000 tested, 2.2% active;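 active = thallium flux slope and its plate-corrected score both differing from the plate sample mean at a set confidence after two filtering rounds, in either direction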;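 also: slope of fluorescence scaled to starting intensity during 10 to 20 s after thallium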
ROMK mod – modulators of human ROMK potassium channel | P48048 | Tet-inducible ROMK, thallium flux fluorescence; actives lie on both sides | B-score at 10 µM | 130,000 tested, 2% active | AID 1918;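 active = signal ratio slope over the read window, or its plate-corrected B-score, at least 3 SD from the plate mean, either direction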;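 also: B-score of the F/F0 ratio slope over 7 to 12 s after thallium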
PMI act – activators of human phosphomannose isomerase; purified human PMI, coupled resazurin fluorescence, 20 min; stronger effect = higher value; 1 = vehicle control, 0 substrate-free wells; AID 1214; P34949; activation factor at 20 µM; 190,000 tested, 0.005% active;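 active = activation factor of 2 or more at 20 µM, relative to plate controls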
ROMK retest – human ROMK channel modulation, retest confirmation; shares compounds with ROMK mod; ROMK thallium flux, fluorescence ratio; stronger effect = lower value; normalized thallium flux (F/F0 slope) at 10 µM; 3,000 tested, 54% active; AID 1917;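 active = Flux at 10 µM at least 3 SD below or above vehicle control mean in one or both replicates; inconclusive = no clear call, values can overlap the other calls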
An asterisk follows results filed as active; i = inactive; u = inconclusive; x = no result given.

SMILES	ABCG2 block	PMI act satM6P	ABCB1 inh	KCC2 mod	ROMK mod	PMI act	ROMK retest
CCOC(=O)C1(C)/C(=N/Nc2ccccc2OC)C(=O)C(=O)N1c1ccccc1 (configuration not stated)	2	1.6	1	x	0.65	1.4	x
COc1ccc(OCCCC(=O)Nc2ncn[nH]2)cc1	8	1	2	-0.13	-0.37	1	x
COc1cc(-c2nnc(SCC3(c4ccccc4)OCCO3)o2)cc(OC)c1OC	11	1	5	0.0041	0.011	1	x
CCC(OCC(O)CN1CCN(CCN2C(=O)c3cccc4cccc(c34)C2=O)CC1)c1ccccc1 (configuration not stated)	-3	1.4	4	0.047	-3.6*	1.3	0.059*
O=C1C2C(C(=O)N1/N=C/c1cccc([N+](=O)[O-])c1)C1C=CC2C12CC2 (configuration not stated)	4	0.9	0	0.052	-0.89	0.9	x
COc1cccc(CNC(=O)CCC2CCCN(C(=O)C3CCOCC3)C2)c1 (configuration not stated)	2	0.9	0	0.0071	0.26	0.9	x
NC1=CC(=O)c2cccc3cccc1c23	x	0.6	x	x	-3.8*	0.4	0.051*
NC1=NC2=C(CCCC2)C2(CCCCC2)S1	1	1	0	-0.45	-3.1*	1	0.064*
CC(=O)Nc1ccc(S(=O)(=O)N2c3ccccc3C(C)=CC2(C)C)cc1	0	0.9	0	0.13	2.1*	0.8	0.086
CCn1c(=O)[nH]c(=O)c2c(N)c(C(=O)c3ccccc3OC)sc21	2	1	1	0.73	3.7*	0.9	0.095
Cc1c(NC(=O)/C(C#N)=C/c2ccc(-c3ccccc3Cl)o2)c(=O)n(-c2ccccc2)n1C	27	0.9	2	-2.1	x	0.8	0.056*
COc1ccccc1-c1cc(C(=O)Nc2cccnc2)no1	25	0.9	1	-1.5	5.1*	0.9	0.081
c1ccc(-c2csc3ncnc(NCc4ccccn4)c23)cc1	x	x	x	-2.7	x	x	0.056*
Cc1c(NC(=S)NC(=O)c2ccc(Br)o2)c(=O)n(-c2ccccc2)n1C	3	1.1	0	0.96	x	1	x
Cc1nccc(-c2cccc(NC(=O)Nc3ccc(Cl)cc3)c2)n1	x	x	x	-0.2	x	x	x
Fc1ccc(CSc2nnc(-c3cnccn3)n2Cc2ccco2)cc1	1	1	1	-0.43	x	1	x
CC(C)C1CC(CCNCc2ccc3c(c2)OCO3)(c2ccccc2)CCO1 (configuration not stated)	x	x	x	0.77	-2.9*	x	0.055*
Fc1cc(NCc2ccccc2)nc(NCc2ccccc2)n1	11	0.9	3	-0.44	-5.8*	0.9	0.05*
Cc1ccc(NC(=O)C(=O)Nc2ccccn2)cc1	9	1	1	0.78	0.34	1	x
Cc1nnc(SC(C)C(=O)NC2CCCc3ccccc32)n1-c1ccccc1 (configuration not stated)	-2	1.1	1	0.091	x	1	x
COc1ccccc1CCNCc1ccc(OC)c(OCc2ccccc2)c1	22	0.9	8	0.31	x	0.9	0.065*
C/C(=N\Nc1ccc([N+](=O)[O-])cc1)c1ccc(O)cc1	8	0.9	1	-0.57	-4.5*	0.9	0.053*
CC(c1ccon1)N(C)Cc1cn(C)nc1-c1cccc(Cl)c1 (configuration not stated)	3	1	1	-0.32	0.4	0.9	x
Cc1ccc(C2(CCNCc3ccc(N(C)C)cc3)CCOC(C(C)C)C2)cc1 (configuration not stated)	7	1	2	0.56	-1	1	x
Cc1ccccc1Cn1cc(C)c(=O)[nH]c1=O	-2	0.9	0	-0.34	2.1*	0.9	0.073
SMILES	ABCG2 block	PMI act satM6P	ABCB1 inh	KCC2 mod	ROMK mod	PMI act	ROMK retest
O=C(COC(=O)c1ccc(NS(=O)(=O)c2cccs2)cc1O)NCc1ccccc1	2	1	0	-1.1	3.6*	1.1	0.084
Oc1ccccc1-n1nc2ccc3nonc3c2n1	x	x	x	0.45	0.00084	x	x
COc1cccc(C(=O)C2CCCN(Cc3cccn3-c3cccnc3)C2)c1 (configuration not stated)	10	1	3	0.0078	-2.9*	1	0.072
Clc1ccc(-n2cc(COCc3ccccc3)nn2)cc1	4	1	1	-0.86	-0.19	1	x
NC(=O)c1ccsc1NC(=O)C1CCCN1S(=O)(=O)c1ccc(Cl)cc1 (configuration not stated)	5	0.8	1	x	0.36	0.8	x
Cc1ccc(-n2cc(CNC(C)c3cnn(C)c3)c(-c3ccc(F)cc3)n2)cc1 (configuration not stated)	3	1	2	1.3	-2.7*	0.9	0.051*
COc1ccc(-c2c[n+]3c4n2CCCCC4=C(c2ccc(Br)cc2)C3)cc1	2	1.5	1	x	-4.6*	1.4	0.052*
Fc1ccc(-n2c(-c3ccc4c(c3)OCO4)n[nH]c2=S)cc1Cl	8	1	0	0.72	x	1.1	x
CC(C)(C)[C@H]1C=C(C(=O)N2CCN(Cc3ccc4c(c3)OCO4)CC2)O[C@@H](OCc2ccc(CO)cc2)C1	2	1	2	-1.4	x	0.9	x
Cc1ccc(NC(=O)C(Nc2ccccc2)c2ccccc2)cc1 (configuration not stated)	28	1	1	-0.056	x	0.9	0.083
O=C(NC(=S)Nc1ccc(NC(=O)c2ccco2)cc1)c1ccccc1	-5	1	-1	-1.1	x	1	x
CCCN1Cc2cccc(C(=O)N3CCN(c4cc(Cl)ccc4C)CC3)c2C1=O	1	1.1	-1	-1.5	x	1	u
N#C/C(=C\c1cccc([N+](=O)[O-])c1)C(=O)NCc1cccnc1	9	0.9	1	0.81	x	0.8	0.022*
CC1CCCCN1CCCNC(=O)c1ccc2c(=O)n(CCc3ccccc3)c(=O)[nH]c2c1 (configuration not stated)	0	1	0	-0.17	-3*	1	u
CC1(C)CC(=O)C2=C(C1)OC1OC(=O)CC21C (configuration not stated)	1	1	0	-0.49	1.4*	1	0.091
CN(C)S(=O)(=O)c1ccc(C(=O)Nc2nc(-c3ccccc3)c(C(=O)c3ccccc3)s2)cc1	-1	0.9	-1	0.34	1.2*	0.9	0.09
Cc1nc(C)n(C(C)CC(=O)O)n1 (configuration not stated)	1	1.2	0	0.55	x	1.2	x
COc1ccc(NC(=O)C2CCCN(S(=O)(=O)c3cccnc3)C2)c(OC)c1 (configuration not stated)	3	1	1	0.27	x	1	x
